PP1 counter: PP1-alpha phosphatase inhibitors, primary screen, counter-screen for PP5 inhibitor project, biochemical, fluorescence, OMFP substrate, single point; inhibition, % at 6.7 µM; purified PP1alpha; Serine/threonine-protein phosphatase PP1-alpha catalytic subunit (Homo sapiens), P62136; actives 0.9% (n = 320,000);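 active means inhibition above the mean inhibition of all tested compounds plus 3 SD, computed separately for each screening campaign, cut at about 15% in these data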
PP5 primary: PP5 phosphatase inhibitors, primary screen, biochemical, fluorescence | Serine/threonine-protein phosphatase 5 (Homo sapiens), P53041 | purified PP5c, OMFP substrate fluorescence | inhibition, % at 6.7 µM | actives 0.18% (n = 320,000);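 active means inhibition above the campaign's mean inhibition across all tested compounds plus 3 SD, cut at about 9.5% in these data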;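 further: 0% = DMSO only and 100% = 100 µM cantharidin control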
Target sequence (P53041 whole entry, looked up): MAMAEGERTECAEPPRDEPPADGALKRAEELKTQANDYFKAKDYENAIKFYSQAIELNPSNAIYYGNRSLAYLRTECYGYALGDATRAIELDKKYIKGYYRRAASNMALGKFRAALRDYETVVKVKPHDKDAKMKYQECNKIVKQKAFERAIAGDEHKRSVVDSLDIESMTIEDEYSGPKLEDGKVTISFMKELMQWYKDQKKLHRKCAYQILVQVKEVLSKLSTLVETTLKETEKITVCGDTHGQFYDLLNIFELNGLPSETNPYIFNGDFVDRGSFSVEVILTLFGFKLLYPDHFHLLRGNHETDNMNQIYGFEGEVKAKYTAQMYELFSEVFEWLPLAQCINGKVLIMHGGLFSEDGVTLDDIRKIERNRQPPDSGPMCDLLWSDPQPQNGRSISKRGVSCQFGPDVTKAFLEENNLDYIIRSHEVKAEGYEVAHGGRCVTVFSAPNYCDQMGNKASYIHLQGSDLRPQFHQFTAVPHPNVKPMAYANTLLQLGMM
HIF act: HIF pathway transcriptional activators, primary screen, cell-based, U2OS HRE-luciferase, luminescence; U2OS HRE-luciferase reporter; normalized: DMSO 0%, desferrioxamine 100%; activation, % at 7.5 µM (by protocol); actives 0.32% (n = 300,000);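 active means mean activation of at least 10% of the iron chelator positive control signal, with at least half of replicates also reaching 10%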
HCV NS3 hel inh: inhibitors of HCV NS3 helicase, primary screen, biochemical, Cy5 molecular beacon fluorescence; Hepatitis C virus NS3 helicase; NS3 helicase DNA unwinding; inhibition, % at 10.9 µM; actives 0.56% (n = 290,000);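 active means inhibition above the mean of all tested compounds plus 3 SD, set per campaign, cut at about 35% in these data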;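 further: 0% = DMSO wells and 100% = thioflavine S control wells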
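Assay system – hepatitis C virus NS3 helicase domain fragment enzyme · Buffer or medium – MOPS pH 6.5, MgCl2, DTT, Tween20, BSA · Reagent – Cy5/quencher beacon DNA duplex and ATP to start · Compound – single 10.9 µM dose · Timing – 1 h at 25 °C · Technique – Cy5 beacon fluorescence read at start and 1 h · Measure – % inhibition of unwinding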
DNA FID counter-1: compounds displacing fluorescent DNA intercalator, primary screen, artefact control for HCV NS3 helicase inhibitor project, biochemical, FID fluorescence | DNA fluorescent intercalator displacement | inhibition, % at 7.9 µM | actives 0.17% (n = 290,000) | AID 1845, 2009;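 further: 0% = vehicle and 100% = reference compound; higher means more ethidium bromide displaced from hairpin DNA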
NS3 hel confirm: HCV NS3 helicase inhibitors, retest, confirmation, biochemical, Cy5 molecular beacon fluorescence, triplicate | shares compounds with HCV NS3 hel inh | NS3 helicase DNA unwinding | inhibition, % at 10.9 µM | actives 31% (n = 1,600) | AID 1943, 2009;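 active means inhibition above the mean of all tested compounds plus 3 SD, cutoff set per campaign, cut at about 36% in these data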
DNA FID counter-2: compounds displacing fluorescent DNA intercalator, artefact control for HCV NS3 helicase inhibitor project, biochemical, FID fluorescence, triplicate; shares compounds with HCV NS3 hel inh; DNA fluorescent intercalator displacement; inhibition, % at 7.9 µM; actives 4% (n = 1,600);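 further: 0% = vehicle and 100% = reference compound; higher means more displacement of ethidium bromide from the DNA hairpin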
DNA FID DR: compounds displacing fluorescent intercalator from DNA, dose response, counter-screen for HCV NS3 helicase inhibitor project, biochemical, fluorescence | shares compounds with HCV NS3 hel inh | fluorescent intercalator displacement from DNA | IC50, µM | 120 tested, under 10 active | AID 2172, 2009; call rule not given here
An asterisk follows results filed as active; x = no result given. In the library only some 1.9% were active in any assay of this set; here they are far more common. Unless noted, no stated cut-off is given here; in the data, active means inhibition above about 37%; inactive means the rest.

SMILES	PP1 counter	PP5 primary	HIF act	HCV NS3 hel inh	DNA FID counter-1	NS3 hel confirm	DNA FID counter-2	others
COC(C[C@@H](O)[C@H](C)[C@@H](O)COCc1ccccc1)OC	x	x	0.0	x	x	x	x
CC(C)(C)C1CCc2[nH]nc(C(=O)O)c2C1 (stereo not given)	1.3	2.2	x	36.6*	-15.0	-14.3	-1.5
N=C1/C(=C\c2ccc(SCc3ccco3)o2)C(=O)N=C2SC=NN12	5.3	1.5	0.2	53.2*	-1.9	63.0*	-1.3
Cc1sc2nc(CSC(C)C(=O)N(C)CC(=O)Nc3ccccc3C(F)(F)F)[nH]c(=O)c2c1C (stereo not given)	0.2	-1.8	-2.6	x	x	x	x
CCCc1nc2sc3ccccc3c(=O)c2c(=O)n1Cc1ccco1	x	x	x	46.4*	-13.1	4.1	-8.7
O=C1C(=Cc2ccc(Br)o2)C(=O)c2ccccc21	2.2	2.2	x	45.2*	-14.3	85.1*	27.7
CCOC(=O)C1=C(C)NC(C)=C(C(=O)OC)C1c1ccco1 (stereo not given)	-2.4	1.1	1.6	37.1*	-5.8	-4.6	10.5
Oc1ccc(/C=N/Nc2ccnc3cc(Cl)ccc23)c(O)c1O	13.2	3.6	-1.3	40.2*	-18.8	6.7	44.9*
CCOc1ccc2oc(C(=O)Nc3cc(C)ccn3)c(C)c2c1	5.7	1.3	0.3	x	x	x	x
N#CC(C#N)=Cc1cnc(N2CCN(c3ccccc3)CC2)s1	4.5	1.7	-22.5	23.6	-0.3	x	x
COc1cc2cc(CN(Cc3nnnn3Cc3ccco3)C3CCCCC3)c(=O)[nH]c2cc1OC	0.0	0.1	-0.2	16.3	-2.9	x	x
O=C1NC(=S)N(C(=O)c2ccc(F)cc2)/C1=C/c1cccnc1	-0.4	0.5	0.0	9.3	-2.6	x	x
COc1cccc(/C=C2/NC(=O)N(CC(=O)Nc3ccc(C)cc3)C2=O)c1OCc1cccc(C(=O)O)c1	-2.4	0.5	-0.3	17.9	-11.1	x	x
CC(=O)Oc1ccc(C(=O)Nc2cccc(-c3nnc(-c4ccco4)o3)c2)cc1	1.4	0.0	0.0	51.5*	1.4	16.5	-19.6
CSc1sccc1/C=C(/C#N)C(=O)c1ccco1	2.0	-0.1	1.4	37.8*	-19.9	-37.4	9.7
Cc1nn(C)c(C)c1S(=O)(=O)N(CC(=O)NCCCOC(C)C)c1ccc(C(C)C)cc1	1.5	-0.1	-0.6	4.0	-29.7	x	x
O=C(Nc1cc(S(=O)(=O)Nc2ccc(Cl)cc2)ccc1O)c1ccc(S(=O)(=O)N2CCCCCC2)cc1	1.7	-3.1	-0.4	44.8*	-5.5	-26.1	2.7
CN(C)c1ccc(/C=C/c2nc3ccccc3c(=O)n2-c2ccc(C(=O)O)cc2)cc1	-0.2	-4.8	-0.3	-15.9	-8.0	x	x
Cc1cc(N=Nc2ccccc2C(=O)O)c(C)c(C)c1O	9.9	6.4	-0.3	48.6*	-14.5	66.3*	1.7
COc1ccc(N2CCN(S(=O)(=O)c3c(C(=O)N4CCOCC4)c(C)n(C)c3C)CC2)cc1	-2.8	-2.6	x	12.6	-28.4	x	x
COc1nnc(-c2ccc(C)cc2)c2ccccc12	x	x	-7.0	7.8	-21.0	x	x
O=C(Nc1nnc(-c2cccs2)o1)c1cccc(F)c1	1.3	2.4	0.5	3.0	-7.2	x	x
O=C1C(=O)N(c2ccccc2)C(c2ccccc2[N+](=O)[O-])/C1=C(\O)c1ccccc1 (stereo not given)	-0.3	2.3	2.0	0.9	1.9	x	x
Cc1cccc(-c2oc3ccc(-c4ccc5c(c4)OCO5)cc3c2/C=C/c2ccc(N)cc2)c1	0.8	-0.1	-0.7	45.2*	-16.9	-7.9	17.2
COc1cc(NC(=O)c2sc3ncn(CC(=O)N4CCCC(C)C4)c(=O)c3c2C)cc(OC)c1OC (stereo not given)	16.6*	1.0	-0.8	1.0	-51.4	x	x
CCN(CC)c1ccc(/C=C(\C#N)c2nc(-c3cccs3)c(NC(C)=O)s2)cc1	x	x	x	45.5*	-13.6	-15.2	13.7
